Screening results (PubChem BioAssay)
SIAE primary: inhibitors of human sialic acid acetylesterase SIAE; Q9HAT2; SIAE FP-Rh probe binding, fluorescence polarization; inhibition, % at 9.66 µM; 370,000 compounds, 0.69% hits;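 active = inhibition above a cutoff: mean of compounds within the control limits plus 3 SD of those, cut at about 17% in these data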
mABHD4 FP: ABHD4 (mouse) inhibition, primary FP screen | inhibition, % at 8.92 µM | 370,000 compounds, 0.54% hits | purified mABHD4, FP-Rh probe fluorescence polarization;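 active = inhibition exceeding the mean over every tested compound plus 3 SD, cut at about 30% in these data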
Target sequence (Q8VD66 whole entry, looked up): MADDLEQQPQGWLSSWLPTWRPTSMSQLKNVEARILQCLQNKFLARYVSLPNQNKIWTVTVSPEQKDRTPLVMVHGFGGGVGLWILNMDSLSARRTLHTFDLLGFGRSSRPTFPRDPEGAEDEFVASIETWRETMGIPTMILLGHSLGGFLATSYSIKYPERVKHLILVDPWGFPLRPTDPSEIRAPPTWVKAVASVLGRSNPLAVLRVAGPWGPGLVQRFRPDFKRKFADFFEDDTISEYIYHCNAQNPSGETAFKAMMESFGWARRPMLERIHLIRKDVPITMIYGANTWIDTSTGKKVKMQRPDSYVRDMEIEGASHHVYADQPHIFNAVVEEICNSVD
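Assay system: wild-type mouse ABHD4 protein; compound: single nominal dose of 8.92 µM, 0.89% DMSO final; schedule: 45 min + 60 min at 25 °C; measured by: FP readout, ex 525 nm / em 598 nm; evaluation: % inhibition of FP-Rh probe binding versus controls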
TDP2 inh: blocks human TDP2 phosphodiesterase activity; O95551; recombinant TDP2, T5PNP hydrolysis, p-nitrophenol absorbance 415 nm; inhibition, % at 12.8 µM; 370,000 compounds, 0.34% hits; AID 720702;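 active = inhibition above the mean of all tested compounds plus 3 SD, set per campaign, cut at about 25% in these data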
Target sequence (O95551 whole entry, looked up): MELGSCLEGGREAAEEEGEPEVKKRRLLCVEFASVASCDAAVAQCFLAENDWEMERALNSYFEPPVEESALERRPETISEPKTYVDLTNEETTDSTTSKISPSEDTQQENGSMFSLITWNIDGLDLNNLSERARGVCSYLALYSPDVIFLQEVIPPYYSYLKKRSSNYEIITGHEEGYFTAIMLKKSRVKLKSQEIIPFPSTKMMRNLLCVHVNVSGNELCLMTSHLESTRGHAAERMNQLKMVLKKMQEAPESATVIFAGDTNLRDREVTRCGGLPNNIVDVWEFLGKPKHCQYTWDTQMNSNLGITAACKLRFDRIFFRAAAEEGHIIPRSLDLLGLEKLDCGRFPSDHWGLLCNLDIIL
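Test system: Human TDP2 enzyme | Reagent: 5 mM T5PNP | Compound dosing: 12.8 µM single point, 1% DMSO | Incubation: Enzyme reaction with compound for 2 h at 37 °C | Technique: p-Nitrophenol epi absorbance | Read-out: % inhibition relative to enzyme-containing and enzyme-free wells | Benchmarks: High control without enzyme, low control DMSO plus TDP2 | Replicates: Singlicate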
LEDGF integ inh: blocks HIV-1 LEDGF/p75-dependent DNA integration | TR-FRET IN-LEDGF/p75 DNA integration, Eu/Cy5 | inhibition, % at 3.7 µM | 370,000 compounds, 0.64% hits | AID 743269;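 active = inhibition above the screen-wide mean plus 3 SD, cut at about 13% in these data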;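 note: signal is the Cy5 over europium emission ratio at 671 and 618 nm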
TCR CD3 inh: inhibitors of human TCR-CD3 interaction. TAMRA-labeled TCR probe fluorescence, biochemical. inhibition, % at 9.4 µM. 360,000 compounds, 0.37% hits; in the data active = inhibition above about 19%;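 note: recombinant mutant TCR 2C K166C tagged with TAMRA read by polarization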
HTRA1 inh: inhibitors of human serine peptidase HTRA1 | AID 504803 | recombinant HTRA1, FP-rhodamine activity-based probe, fluorescence polarization | 340,000 compounds, 0.5% hits | inhibition, % at 5.96 µM | Q92743; in the data active = inhibition above about 36%
ABHD4 confirm: ABHD4 (mouse) inhibition, FP confirmation. shares compounds with mABHD4 FP. purified mABHD4, FP-Rh probe fluorescence polarization. inhibition, % at 8.92 µM. 1,800 compounds, 55% hits. AID 720658;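 active = mean inhibition across replicates above the hit cutoff set in the primary screen, cut at about 30% in these data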
TDP2 confirm: confirmation of human TDP2 inhibitors | shares compounds with TDP2 inh | recombinant human TDP2, absorbance read-out | inhibition, % at 12.8 µM | 1,100 compounds, 22% hits | AID 743263; in the data active = inhibition above about 25%
Numbers stand for hits; 0 = inactive; - = no result given; + = active, no number. In the library only some 2.2% were active in any assay of this set; here they are far more common.

SMILES | SIAE primary | mABHD4 FP | TDP2 inh | LEDGF integ inh | TCR CD3 inh | HTRA1 inh | ABHD4 confirm | others
Cc1nn(-c2cccc(Cl)c2)c2c1C(c1cccnc1)C(C#N)=C(N)O2 (configuration not stated) | 0 | 30.6 | 60.5 | 0 | 0 | 0 | 0 | TDP2 confirm=0
Cc1cc(C)c(C#N)c(N2CCCC2)n1 | 0 | 0 | 0 | 0 | 0 | 0 | -
O=C(Nc1ncccc1O)c1c(O)c2ccccc2[nH]c1=O | 0 | 38.9 | 0 | 0 | 0 | 0 | 0
Oc1ccc(NC(=S)N=Nc2c(O)[nH]c3ccc(Br)cc23)cc1 | 0 | 30.4 | 0 | 0 | 0 | 0 | 32.8
CCOC(=O)CCS(=O)(=O)c1nc(-c2ccccc2)cc(C(F)(F)F)n1 | - | - | - | - | - | 0 | -
NS(=O)(=O)c1ccc(-c2ccc(/C=C3\SC(=S)N(C4CCS(=O)(=O)C4)C3=O)o2)cc1 (configuration not stated) | 0 | 29.7 | 29.3 | 0 | 0 | 0 | 0 | TDP2 confirm=0
CCN(Cc1ccccc1)C(=O)Nc1c(Cl)cccc1Cl | 0 | 0 | 0 | 0 | 0 | - | -
Cc1ccc(-c2nnc3n2N=C(c2ccc(-c4ccccc4)cc2)CS3)cc1 | 0 | 0 | 0 | 0 | - | - | -
Cn1c(/N=C/c2c(O)ccc3ccccc23)nc2ccccc21 | 0 | 30.7 | 0 | 0 | 0 | 0 | 0
Cc1ccc([N+](=O)[O-])cc1-c1ccc(/C=N/NC(=O)CN2CCOCC2)o1 | 0 | 0 | 0 | 0 | 0 | 0 | -
Cc1ccccc1-c1n[nH]c(=S)n1/N=C/C=C/c1ccco1 | 0 | 35.5 | 0 | 0 | 0 | 0 | 32.2
Cc1c(C#N)c(O)[nH]c(=O)c1N=Nc1ccc(S(N)(=O)=O)cc1 | 0 | 38.5 | 0 | 0 | 0 | 0 | 46.6
CC(COc1ccc([N+](=O)[O-])cc1Cl)CN1CCC(C(O)(c2ccccc2)c2ccccc2)CC1 (configuration not stated) | 0 | 0 | 0 | 0 | - | - | -
COc1cc(/C=N/Nc2ccccn2)ccc1O | 0 | 0 | 0 | 0 | 0 | 0 | -
COC1=C(OC)C(=O)C(Sc2ccc3ccccc3c2)=CC1=O | 0 | 57.1 | 0 | 0 | 0 | 0 | 101.8
Cc1cc2nc(/C=C/c3nc4cc(C)c(C)cc4[nH]3)[nH]c2cc1C | 0 | 0 | 0 | 0 | 0 | 0 | -
Cc1nn(-c2ccccc2)c2c1C(c1ccc([N+](=O)[O-])cc1)C(C#N)=C(N)O2 (configuration not stated) | 0 | 41.7 | 61.8 | 0 | 0 | 0 | 0 | TDP2 confirm=0
CN1CC=C(c2ccc(C(F)(F)F)cc2)N(c2ccccc2)C1=O | 0 | 0 | 0 | 0 | - | - | -
COc1ccccc1N(C(C)=O)C1=C(Cl)C(=O)c2ccccc2C1=O | 0 | 39.4 | 0 | 0 | 0 | 0 | 46.5
CCCCOc1cccc(OCC(=O)Nc2nc3ccccc3[nH]2)c1 | 0 | 43.4 | 0 | 0 | 0 | 0 | 0
C=CCN1[C@H](CO)[C@H](c2ccc(C#CC3(O)CCCC3)cc2)[C@@H]1C#N | 0 | 0 | 0 | 0 | - | - | -
COCCCNC(=O)C[C@H]1C[C@@]2(C(=O)OC)C(=C[C@H](C(C)(C)C)O[C@@H]2C)N(CCc2ccc(OC)c(OC)c2)C1=O | 0 | 0 | 0 | 0 | 0 | - | -
O=C(CCCN1C(=O)/C(=C\c2ccco2)SC1=S)Nc1ccc(O)cc1C(=O)O | 0 | 46.2 | 29.1 | 63.1 | 0 | 0 | 0 | TDP2 confirm=0
Cc1c(Cl)c(C(F)(F)F)nn1CC(=O)NCc1ccco1 | 0 | 0 | 0 | 0 | 0 | 0 | -
CCOC(=O)Cc1csc(NS(=O)(=O)c2ccc(Br)cc2)n1 | 0 | 0 | 0 | 0 | 0 | 0 | -
SMILES | SIAE primary | mABHD4 FP | TDP2 inh | LEDGF integ inh | TCR CD3 inh | HTRA1 inh | ABHD4 confirm | others
CCCN(CC1CC1)C(=O)CNc1nnnn1-c1ccccc1 | 0 | 0 | 0 | 0 | - | - | -
CN(C)N1C(=O)C2C3C=CC(O3)C2C1=O (configuration not stated) | 0 | 0 | 0 | 0 | 0 | 0 | -
CC(=O)NC(C1C(=O)CC(C)(C)CC1=O)(C(F)(F)F)C(F)(F)F | 0 | 0 | 0 | 0 | 0 | 0 | -
c1ccc(-c2sc3ccccc3c2-c2ccc(OCCN3CCCC3)cc2)cc1 | 0 | 30.6 | 0 | 0 | 0 | 0 | 0
COc1ccc(S(=O)(=O)Nc2nnc(CC(C)C)s2)cc1 | 0 | 0 | 0 | 0 | 0 | 0 | -
Cc1ccc(NS(=O)(=O)c2ccc(C(=O)NCC(c3ccco3)N(C)C)cc2)cc1 (configuration not stated) | 0 | 0 | 0 | 0 | 0 | 0 | -
O=C(c1ccc(N2CCOCC2)nc1)N1CCOCC1 | 0 | 0 | 0 | 0 | 0 | 0 | -
Cc1cccc(C(=O)c2ccccc2C(=O)O)c1O | 0 | 0 | 0 | 0 | 0 | 0 | -
O=C(CSc1nnc(-c2ccccc2)n1-c1ccc(Cl)cc1)c1ccccc1Br | 0 | 0 | 0 | 0 | - | - | -
O=C(NN=C1CCN(Cc2ccccc2)CC1)c1cc2ccccc2cc1O | 0 | 46.0 | 0 | 0 | 0 | 0 | 42.7
O=S(=O)(NCCN1CCOCC1)c1ccc(F)c(Cl)c1 | 0 | 0 | 0 | 0 | 0 | 0 | -
CCc1cc(-c2ccc3c(c2)COc2c4ccccc4nn2-3)on1 | 0 | 31.6 | 0 | 0 | 0 | 0 | 0
CCOc1ccccc1N1CN(C2CCCCC2)CNC1=S | 0 | 70.2 | 0 | 0 | 0 | - | 0
Oc1ccccc1N=Cc1sc2ccccc2c1Cl | 0 | 32.4 | 0 | 0 | 0 | 0 | 0
O=C(COC(=O)c1ccc2ncsc2c1)Nc1ccccc1Br | 0 | 0 | 0 | 0 | 0 | 0 | -
CCC(=O)N(Cc1ccco1)c1nc(-c2cc(OC)ccc2OC)cs1 | 0 | 49.1 | 0 | 0 | 0 | 0 | 57.8
COc1ccccc1N1C(=O)C(Cl)=C(Nc2ccccc2O)C1=O | 0 | 30.8 | 0 | 0 | 0 | 0 | 0
CCN(CC)S(=O)(=O)c1ccc(N2CCOCC2)c(NC(=O)c2c3c(nc4ccccc24)CCC3)c1 | 0 | 33.6 | 0 | 0 | 0 | 0 | 30.4
Cc1ccc(-n2nc(C)c3c2OC(N)=C(C#N)C3c2ccc(F)cc2)cc1 (configuration not stated) | 0 | 36.5 | 48.5 | 0 | 0 | 0 | 0 | TDP2 confirm=0
O=C(NNC(=O)c1cc(O)c(O)c(O)c1)NC1CCCCC1 | 0 | 30.6 | 0 | 0 | 0 | 0 | 0
COc1ccc(C2=NN(c3ccc(C(=O)O)cc3)C(c3ccc(OC)c(OC)c3)C2)cc1 (configuration not stated) | 0 | 68.8 | 0 | 0 | 0 | 0 | 78.3
CCOc1cc(Br)cc(C(c2c(C(=O)O)[nH]c3ccccc23)c2c(C(=O)O)[nH]c3ccccc23)c1O | 0 | 61.5 | 0 | 0 | 0 | 0 | 67.7
